Data published in ChEMBL document CHEMBL3421560, “Search for factors affecting antibacterial activity and toxicity of 1,2,4-triazole-ciprofloxacin hybrids” (Eur J Med Chem, 2015).
≈ marks a conversion by molar mass, not a printed value.

Columns and labels:
[1] = system: Staphylococcus aureus; assay: Ratio of MBC for methicillin-susceptible Staphylococcus aureus ATCC 6538 to MIC for methicillin-susceptible Staphylococcus aureus ATCC 6538; type: functional
In short: (§1)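 MBC taken as lowest concentration giving >99.9% CFU reduction of the initial inoculum; value is MBC divided by MIC for the same strain.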

[2] = system: Klebsiella pneumoniae; assay: Antimicrobial activity against Klebsiella pneumoniae ATCC 13883 after 18 hrs by broth microdilution method; type: functional; settings: ATCC 13883, 18 h
[3] = system: Bacillus cereus; assay: Antimicrobial activity against Bacillus cereus ATCC 10876 after 18 hrs by broth microdilution method; type: functional; settings: ATCC 10876, 18 h
[4] = system: Staphylococcus aureus; assay: Antimicrobial activity against Staphylococcus aureus Microbank 14001 after 18 hrs by broth microdilution method; type: functional; settings: Microbank 14001, 18 h
[5] = system: Staphylococcus aureus; assay: Ratio of MBC for methicillin-susceptible Staphylococcus aureus ATCC 25923 to MIC for methicillin-susceptible Staphylococcus aureus ATCC 25923; type: functional; in short: as §1
[6] = system: Escherichia coli; assay: Antimicrobial activity against Escherichia coli ATCC 25922 after 18 hrs by broth microdilution method; type: functional; settings: ATCC 25922, 18 h
[7] = system: Staphylococcus aureus; assay: Antimicrobial activity against methicillin-susceptible Staphylococcus aureus ATCC 25923 after 18 hrs by broth microdilution method; type: functional; settings: ATCC 25923, 18 h
[8] = system: Staphylococcus epidermidis; assay: Antimicrobial activity against Staphylococcus epidermidis ATCC 12228 after 18 hrs by broth microdilution method; type: functional; settings: ATCC 12228, 18 h
[9] = system: Proteus mirabilis; assay: Antimicrobial activity against Proteus mirabilis ATCC 12453 after 18 hrs by broth microdilution method; type: functional; settings: ATCC 12453, 18 h
[10] = system: Staphylococcus aureus; assay: Ratio of MBC for Staphylococcus aureus Microbank 14001 to MIC for Staphylococcus aureus Microbank 14001; type: functional; in short: as §1
[11] = system: Pseudomonas aeruginosa; assay: Antimicrobial activity against Pseudomonas aeruginosa ATCC 9027 after 18 hrs by broth microdilution method; type: functional; settings: ATCC 9027, 18 h
[12] = system: Bacillus subtilis; assay: Antimicrobial activity against Bacillus subtilis […] after 18 hrs by broth microdilution method; type: functional
[13] = system: Staphylococcus aureus; assay: Antimicrobial activity against methicillin-susceptible Staphylococcus aureus ATCC 6538 after 18 hrs by broth microdilution method; type: functional; settings: ATCC 6538, 18 h
[14] = system: Micrococcus luteus; assay: Antimicrobial activity against Micrococcus luteus ATCC 10240 after 18 hrs by broth microdilution method; type: functional; settings: ATCC 10240, 18 h
[15] = system: HEK293; assay: Cytotoxicity against HEK293 cells after 72 hrs by MTT assay; type: cell-based; settings: Homo sapiens, HEK293, 48 h; in the assay text read “48 hrs” for “72 hrs”
In short: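 HEK-293 (ATCC CRL-1573) in MEM with 10% FBS plus penicillin/streptomycin, seeded 3 x 10^5 cells/well, 24 h at 37 °C, 5% CO2. Treated with compounds diluted from 50 mg/mL DMSO stock into medium with 2% FBS for 48 h. Viability by MTT formazan readout; EC50 relative to control cells, mean ± SD of three independent experiments.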

SMILES | MIC [2] | MIC [3] | MIC [4] | MIC [6] | MIC [7] | MIC [8] | MIC [9] | MIC [11] | MIC [12] | MIC [13] | MIC [14] | Ratio [1] | Ratio [5] | Ratio [10] | EC50 [15]
O=C(O)c1cn(C2CC2)c2cc(N3CCN(Cn4nc(-c5cccc(O)c5)n(-c5ccc(F)cc5)c4=S)CC3)c(F)cc2c1=O | 0.048 µM (≈ 0.0303 µg/mL) | 0.19 µM (≈ 0.12 µg/mL) | 0.38 µM (≈ 0.24 µg/mL) | 0.012 µM (≈ 0.00757 µg/mL) | 0.76 µM (≈ 0.479 µg/mL) | 0.19 µM (≈ 0.12 µg/mL) | 0.024 µM (≈ 0.0151 µg/mL) | 0.38 µM (≈ 0.24 µg/mL) | 0.095 µM (≈ 0.0599 µg/mL) | 0.38 µM (≈ 0.24 µg/mL) | 1.55 µM (≈ 0.978 µg/mL) | <=4 | <=4 | <=4 | –
CN[C@H](CC(C)C)C(=O)N[C@H]1C(=O)N[C@@H](CC(N)=O)C(=O)N[C@H]2C(=O)N[C@H]3C(=O)N[C@H](C(=O)N[C@H](C(=O)O)c4cc(O)cc(O)c4-c4cc3ccc4O)[C@H](O)c3ccc(c(Cl)c3)Oc3cc2cc(c3O[C@@H]2O[C@H](CO)[C@@H](O)[C@H](O)[C@H]2O[C@H]2C[C@](C)(N)[C@H](O)[C@H](C)O2)Oc2ccc(cc2Cl)[C@H]1O [VANCOMYCIN] | – | – | 0.68 µM (≈ 0.986 µg/mL) | – | – | – | – | – | – | – | – | – | – | – | –
COc1ccc(-n2c(-c3cccc(O)c3)nn(CN3CCN(c4cc5c(cc4F)c(=O)c(C(=O)O)cn5C4CC4)CC3)c2=S)cc1 | 0.093 µM (≈ 0.0598 µg/mL) | 0.19 µM (≈ 0.122 µg/mL) | 0.093 µM (≈ 0.0598 µg/mL) | 0.006 µM (≈ 0.00386 µg/mL) | 0.74 µM (≈ 0.476 µg/mL) | 0.19 µM (≈ 0.122 µg/mL) | 0.047 µM (≈ 0.0302 µg/mL) | 0.19 µM (≈ 0.122 µg/mL) | 0.37 µM (≈ 0.238 µg/mL) | 0.37 µM (≈ 0.238 µg/mL) | 1.52 µM (≈ 0.977 µg/mL) | <=4 | <=4 | <=4 | 114 µM
O=C(O)c1cn(C2CC2)c2cc(N3CCN(Cn4nc(-c5cccc(O)c5)n(-c5ccccc5)c4=S)CC3)c(F)cc2c1=O | 0.049 µM (≈ 0.03 µg/mL) | 0.19 µM (≈ 0.116 µg/mL) | 0.39 µM (≈ 0.239 µg/mL) | 0.012 µM (≈ 0.00735 µg/mL) | 0.8 µM (≈ 0.49 µg/mL) | 0.19 µM (≈ 0.116 µg/mL) | 0.024 µM (≈ 0.0147 µg/mL) | 0.19 µM (≈ 0.116 µg/mL) | 0.098 µM (≈ 0.06 µg/mL) | 0.39 µM (≈ 0.239 µg/mL) | 1.6 µM (≈ 0.98 µg/mL) | <=4 | <=4 | <=4 | 140 µM

More lines, main results first:

MIC [2] | MIC [3] | MIC [4] | MIC [6] | MIC [7] | MIC [8] | MIC [9] | MIC [11] | MIC [12] | MIC [13] | MIC [14] | SMILES | Ratio [1] | Ratio [5] | Ratio [10] | EC50 [15]
0.093 µM (≈ 0.0602 µg/mL) | 0.18 µM (≈ 0.116 µg/mL) | 0.093 µM (≈ 0.0602 µg/mL) | 0.011 µM (≈ 0.00712 µg/mL) | 0.76 µM (≈ 0.492 µg/mL) | 0.18 µM (≈ 0.116 µg/mL) | 0.012 µM (≈ 0.00777 µg/mL) | 0.18 µM (≈ 0.116 µg/mL) | 0.046 µM (≈ 0.0298 µg/mL) | 0.37 µM (≈ 0.239 µg/mL) | 1.51 µM (≈ 0.977 µg/mL) | O=C(O)c1cn(C2CC2)c2cc(N3CCN(Cn4nc(-c5ccc(O)cc5)n(-c5ccc(Cl)cc5)c4=S)CC3)c(F)cc2c1=O | <=4 | <=4 | <=4 | –
0.023 µM (≈ 0.0152 µg/mL) | 0.091 µM (≈ 0.0602 µg/mL) | 0.36 µM (≈ 0.238 µg/mL) | 0.023 µM (≈ 0.0152 µg/mL) | 0.74 µM (≈ 0.489 µg/mL) | 0.091 µM (≈ 0.0602 µg/mL) | 0.046 µM (≈ 0.0304 µg/mL) | 0.36 µM (≈ 0.238 µg/mL) | 0.045 µM (≈ 0.0298 µg/mL) | 0.18 µM (≈ 0.119 µg/mL) | 1.48 µM (≈ 0.979 µg/mL) | O=C(O)c1cn(C2CC2)c2cc(N3CCN(Cn4nc(-c5ccccc5O)n(Cc5ccc(Cl)cc5)c4=S)CC3)c(F)cc2c1=O | <=4 | <=4 | <=4 | –
0.023 µM (≈ 0.0149 µg/mL) | 0.18 µM (≈ 0.116 µg/mL) | 0.093 µM (≈ 0.0602 µg/mL) | 0.011 µM (≈ 0.00712 µg/mL) | 0.76 µM (≈ 0.492 µg/mL) | 0.18 µM (≈ 0.116 µg/mL) | 0.011 µM (≈ 0.00712 µg/mL) | 0.37 µM (≈ 0.239 µg/mL) | 0.093 µM (≈ 0.0602 µg/mL) | 0.18 µM (≈ 0.116 µg/mL) | 1.51 µM (≈ 0.977 µg/mL) | O=C(O)c1cn(C2CC2)c2cc(N3CCN(Cn4nc(-c5ccccc5O)n(-c5ccc(Cl)cc5)c4=S)CC3)c(F)cc2c1=O | <=4 | <=4 | <=4 | –
0.18 µM (≈ 0.119 µg/mL) | 0.18 µM (≈ 0.119 µg/mL) | 1.48 µM (≈ 0.979 µg/mL) | 0.023 µM (≈ 0.0152 µg/mL) | 1.48 µM (≈ 0.979 µg/mL) | 0.18 µM (≈ 0.119 µg/mL) | 0.023 µM (≈ 0.0152 µg/mL) | 0.36 µM (≈ 0.238 µg/mL) | 0.18 µM (≈ 0.119 µg/mL) | 1.48 µM (≈ 0.979 µg/mL) | 2.95 µM (≈ 1.95 µg/mL) | O=C(O)c1cn(C2CC2)c2cc(N3CCN(Cn4nc(-c5cccc(O)c5)n(Cc5ccc(Cl)cc5)c4=S)CC3)c(F)cc2c1=O | <=4 | <=4 | <=4 | –
0.049 µM (≈ 0.03 µg/mL) | 0.098 µM (≈ 0.06 µg/mL) | 0.39 µM (≈ 0.239 µg/mL) | 0.024 µM (≈ 0.0147 µg/mL) | 1.6 µM (≈ 0.98 µg/mL) | 0.098 µM (≈ 0.06 µg/mL) | 0.049 µM (≈ 0.03 µg/mL) | 0.2 µM (≈ 0.123 µg/mL) | 0.024 µM (≈ 0.0147 µg/mL) | 0.39 µM (≈ 0.239 µg/mL) | 1.6 µM (≈ 0.98 µg/mL) | O=C(O)c1cn(C2CC2)c2cc(N3CCN(Cn4nc(-c5ccc(O)cc5)n(-c5ccccc5)c4=S)CC3)c(F)cc2c1=O | <=4 | <=4 | <=4 | –
